From ChEMBL document CHEMBL1145745 (J Med Chem, 2003)

What was measured:
[1] = system: Mus musculus; assay: In vivo average survival rate of mouse infected by T.b. rhodesiense was determined for a period of 60 days at dose of 75 mg/kg by p.o. administration; type: functional; details: route oral
Procedure, shortened: (§1)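 Mice infected with T. b. rhodesiense STIB900. Diamidines were given intraperitoneally and prodrugs orally, with an untreated infected control group. Parasitemia was monitored daily to day 14, then twice weekly to day 60. For relapsing mice, the day of death was recorded and survival time was averaged in days.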

[2] = system: Mus musculus; assay: No. of mice that survived T.b. rhodesiense infection and are parasite free for 60 days was determined at dose of 75 mg/kg by p.o. administration; 4 animals tested; type: functional; details: route oral
Procedure, shortened: (§2)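 Mice infected with T. b. rhodesiense STIB900. Diamidines were given intraperitoneally and prodrugs orally. An untreated infected group served as control. Parasitemia was checked daily up to day 14 post-infection, then twice weekly up to day 60. A cure was counted as a mouse that survived and stayed parasite-free for 60 days.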

[3] = system: Plasmodium falciparum; assay: In vitro inhibitory activity against Plasmodium falciparum; type: functional, organism-based
[4] = system: Trypanosoma brucei rhodesiense; assay: In vitro inhibitory activity against T. b. rhodesiense; type: functional, organism-based
[5] = system: Nucleic Acid
[6] = system: Mus musculus; assay: In vivo average survival rate of mouse infected by T.b. rhodesiense was determined for a period of 60 days at dose of 50 mg/kg by p.o. administration; type: functional; details: route oral; procedure, shortened: as §1
[7] = system: Mus musculus; assay: No. of mice that survived T.b. rhodesiense infection and are parasite free for 60 days was determined at dose of 50 mg/kg by p.o. administration; 5 animals tested; type: functional; details: route oral; procedure, shortened: as §2
[8] = system: Mus musculus; assay: In vivo average survival rate of mouse infected by T.b. rhodesiense was determined for a period of 60 days at dose of 20 mg/kg by i.p. administration; type: functional; details: route intraperitoneal; procedure, shortened: as §1
[9] = system: Mus musculus; assay: No. of mice that survived T.b. rhodesiense infection and are parasite free for 60 days was determined at dose of 20 mg/kg by i.p. administration; 4 animals tested; type: functional; details: route intraperitoneal; procedure, shortened: as §2
[10] = system: Nucleic Acid; details: Bos taurus
[11] = system: Mus musculus; assay: In vivo average survival rate of mouse infected by T.b. rhodesiense was determined for a period of 60 days at dose of 100 mg/kg by p.o. administration; type: functional; details: route oral; procedure, shortened: as §1
[12] = system: Mus musculus; assay: No. of mice that survived T.b. rhodesiense infection and are parasite free for 60 days was determined at dose of 100 mg/kg by p.o. administration; 4 animals tested; type: functional; details: route oral; procedure, shortened: as §2
[13] = system: Nucleic Acid; remark: listed apart in the source
[14] = system: Mus musculus; assay: In vivo average survival rate of mouse infected by T.b. rhodesiense was determined for a period of 60 days at dose of 5 mg/kg by p.o. administration; type: functional; details: route oral; procedure, shortened: as §1
[15] = system: Mus musculus; assay: No. of mice that survived T.b. rhodesiense infection and are parasite free for 60 days was determined at dose 5 mg/kg of by p.o. administration; 4 animals tested; type: functional; details: route oral; procedure, shortened: as §2
[16] = system: Mus musculus; assay: No. of mice that survived T.b. rhodesiense infection and are parasite free for 60 days was determined at dose of 50 mg/kg by p.o. administration; 4 animals tested; type: functional; details: route oral; procedure, shortened: as §2
[17] = system: Mus musculus; assay: In vivo antitrypanosomal activity against T.b. rhodesiense mouse and no. of that survive and are parasite free for 60 days was determined at dose of 5 mg/kg by p.o. administration; 4 animals tested; type: functional; details: route oral; procedure, shortened: as §2
[18] = system: Mus musculus; assay: No. of mice that survived T.b. rhodesiense infection and are parasite free for 60 days was determined at dose of 5 mg/kg by p.o. administration; 4 animals tested; type: functional; details: route oral; procedure, shortened: as §2

SMILES | IC50 [3] | IC50 [4] | ΔTm [5] | Survival [8] | Cures [9] | ΔTm [10] | other results
N/C(=N\O)c1ccc(-c2ccc(-c3ccc(/C(N)=N\O)cn3)o2)nc1 | > 10.2 µM | 55.8 µM | 0.9 |  |  |  | Survival [1]: 18 days; Cures [2]: 0
CONC(=N)c1ccc(-c2ccc(-c3ccc(C(=N)NOC)cc3)o2)cc1 [PAFURAMIDINE] |  |  |  |  |  |  | Survival [6]: 60 days; Cures [7]: 2
N=C(N)c1ccc(-c2ccc(-c3cccc(C(=N)N)c3)o2)nc1 | 0.0088 µM | 0.0407 µM | 7.3 | 26.25 days | 0 | 3.3 | 
CONC(=N)c1ccc(-c2ccc(-c3ccc(C(=N)NOC)nc3)o2)cn1 | 1.31 µM | 1.91 µM | -0.5 |  |  |  | Survival [11]: 21.75 days; Cures [12]: 0
N=C(N)c1ccc(-c2ccc(-c3ccc(C(=N)N)nc3)o2)cn1 | 0.0039 µM | 0.007 µM |  | 59 days | 3 | 8.2 | ΔTm [13]: 18.5
N=C(NO)c1cccc(-c2ccc(-c3ccc(/C(N)=N\O)cn3)o2)c1 | 41.5 µM | 13.3 µM |  |  |  |  | 
N=C(N)c1ccc(-c2ccc(-c3ccc(C(=N)N)cn3)o2)nc1 | 0.083 µM | 0.021 µM | 15.5 | 60 days | 4 | 5.4 | 
CCONC(=N)c1ccc(-c2ccc(-c3ccc(C(=N)NOCC)cn3)o2)cc1 | 7.3 µM | 8.4 µM |  |  |  |  | Survival [11]: 60 days; Cures [12]: 4
N=C(N)c1ccc(-c2ccc(-c3ccc(C(=N)N)nc3)o2)cc1 | 0.0183 µM | 0.0031 µM | 22.6 | 56.5 days | 2 | 3.1 | 
N=C(NO)c1ccc(-c2ccc(-c3ccc(/C(N)=N\O)cc3)o2)cc1 |  |  |  |  |  |  | Survival [11]: 50 days; Cures [12]: 0
CO/N=C(\N)c1ccc(-c2ccc(-c3ccc(/C(N)=N/OC)cn3)o2)cc1 | 4.9 µM | 37.1 µM | 0.9 |  |  |  | Survival [14]: 60 days; Cures [15]: 4
CO/N=C(\N)c1ccc(-c2ccc(-c3ccc(/C(N)=N/OC)cn3)o2)nc1 | 1.77 µM | 11.1 µM |  |  |  |  | Survival [6]: 60 days; Survival [14]: 40 days; Cures [16]: 4; Cures [17]: 1
N=C(N)c1ccc(Cc2ccc(-c3ccc(C(=N)N)nc3)o2)cc1 | 0.148 µM | 0.147 µM | 3.6 |  |  | 1.3 | 
N=C(NO)c1ccc(-c2ccc(-c3ccc(/C(N)=N/O)nc3)o2)cn1 | > 10.5 µM | > 21 µM |  |  |  |  | Survival [6]: 30 days; Cures [16]: 1
N=C(NO)c1ccc(-c2ccc(-c3ccc(/C(N)=N/O)nc3)o2)cc1 | > 11.7 µM |  |  |  |  |  | Survival [1]: 52.75 days; Cures [2]: 3
N=C(N)c1ccc(-c2ccc(-c3ccc(C(=N)N)cn3)o2)cc1 |  | 0.007 µM |  | 60 days | 4 | 6.6 | 
N=C(NO)c1ccc(-c2ccc(-c3ccc(/C(N)=N/O)cn3)o2)cc1 | 4.3 µM | 120 µM |  |  |  |  | Survival [11]: 54 days; Cures [12]: 0
N=C(N)c1ccc(OCCCCCOc2ccc(C(=N)N)cc2)cc1 [PENTAMIDINE] |  |  |  | 40.8 days | 0 | 2 | 
CONC(=N)c1ccc(-c2ccc(-c3ccc(C(=N)NOC)cn3)s2)cc1 | 4.9 µM | 9.4 µM | 0 |  |  |  | 
N=C(N)c1ccc(-c2ccc(-c3ccc(C(=N)N)cc3)o2)cc1 [FURAMIDINE] |  |  |  | 52.5 days | 0 | 8.9 | 
N=C(NO)c1ccc(-c2ccc(-c3ccc(/C(N)=N\O)cc3)s2)nc1 | > 10.4 µM |  |  |  |  |  | 
CONC(=N)c1ccc(-c2ccc(-c3ccc(C(=N)NOC)nc3)o2)cc1 | 8.5 µM | 6.5 µM |  |  |  |  | Survival [14]: 34.25 days; Survival [1]: 60 days; Cures [18]: 1; Cures [2]: 4
